Tests used:
[1] = Octanol-phosphate buffer partition coefficient, log P of the compound at pH 11.5; type: physicochemical
Outline: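 Compound partitioned between 0.05 M phosphate buffer (pH 11.5) and octanol, each pre-saturated with the other. Gentle shaking for 90 min at 25 ± 5 °C. Phase ratio and sample amount set so the buffer-layer absorbance fell between 0.2 and 0.9 (1-cm cell, buffer blank). Free-base P was corrected for degree of ionization using pKa.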

[2] = tested on: Streptococcus mutans; test: Antimicrobial activity against Streptococcus mutans 6715 after 24 hrs by spectrophotometry; type: functional
Outline: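 Inoculated with a 24-h S. mutans 6715 culture and incubated anaerobically at 37 °C. Growth read spectrophotometrically. Dilution series run in sets of five tubes. MIC is the lowest drug level with readings above 60% T at 24 h. Repeat determinations agreed.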

[3] = tested on: Streptococcus mutans; test: Antimicrobial activity against Streptococcus mutans 6715 after 48 hrs by spectrophotometry; type: functional
Outline: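 Trypticase soy broth with sucrose and the salt of the test agent dosed from ethanol, inoculated with a 24-h S. mutans 6715 culture. Incubated anaerobically at 37 °C. Growth measured spectrophotometrically at 48 h. Each dilution tested in sets of five tubes.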

[4] = Dissociation constant, pKa of the compound in 3:1 water:ethanol at 1 x 10 '-3 M; type: physicochemical
Outline: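 pKa measured in duplicate by potentiometric titration in 3:1 water–ethanol at 10⁻³. pH recorded after each titrant addition, and pKa calculated by the Albert–Serjeant method.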

SMILES | logD [1] | log(1/MIC) [2] | log(1/MIC) [3] | pKa at 1000 µM [4]
CCCCCCCCCCNC(=N)NC(=N)Nc1ccccc1 | 5.43 | 5.3 | 5.15 | –
CC(C)OC(=N)NC(=N)Nc1ccc(Cl)cc1 | 2.64 | 3.3 | 3.3 | 9.35
CCCCCCCCNC(=N)NC(=N)Nc1ccc(Cl)cc1 | 5.13 | 5.22 | 5.22 | –
CCCCC(CC)CNC(=N)NC(=N)Nc1ccc(Cl)cc1 (stereo not drawn) | 4.93 | 5.4 | 5.4 | –
CCCCSc1ccc(NC(=N)NC(=N)NCCCCCCNC(=N)NC(=N)Nc2ccc(SCCCC)cc2)cc1 | 7.58 | 5.7 | 5.52 | –
CCOC(=N)NC(=N)Nc1ccc(Cl)cc1 | 2.32 | 3.7 | 3.7 | 9.36
CCCCC(CC)CNC(=N)NC(=N)NCCCCCCNC(=N)NC(=N)NCC(CC)CCCC (stereo not drawn) [ALEXIDINE] | 7.04 | 5.15 | 5.1 | –
CCCCCCNC(=N)NC(=N)Nc1cccc(C(F)(F)F)c1 | 4.31 | 5 | 4.96 | –
CCSc1ccc(NC(=N)NC(=N)NCCCCCCNC(=N)NC(=N)Nc2ccc(SCC)cc2)cc1 | 5.58 | 5.7 | 5.7 | –
N=C(NCCCCCCNC(=N)NC(=N)Nc1cccc(C(F)(F)F)c1)NC(=N)Nc1cccc(C(F)(F)F)c1 | 5.12 | 5.52 | 5.22 | –
CCCCCCCCCCOC(=N)NC(=N)Nc1ccc(Cl)cc1 | 6.32 | 5.05 | 5.05 | –
CCCNC(=N)NC(=N)Nc1ccc(Cl)cc1 | 2.63 | 3.04 | 3 | 10.8
CCCCCCCCNC(=N)NC(=N)Nc1ccc(C)cc1 | 4.93 | 5.4 | 5.3 | –
N=C(NCCCCCCNC(=N)NC(=N)NC1CCCCC1)NC(=N)NC1CCCCC1 | 4.46 | 5.4 | 5.4 | –
CCCCC(CC)CNC(=N)NC(=N)Nc1ccc(C)cc1 (stereo not drawn) | 4.73 | 5.22 | 5.22 | –
CNC(=N)NC(=N)Nc1ccc(Cl)cc1 | 1.58 | 3 | 3 | 10.6
CCCCCCCCNC(=N)NC(=N)Nc1cccc(C(F)(F)F)c1 | 5.31 | 5.3 | 5.3 | –
N=C(NCCCCCCNC(=N)NC(=N)NC12CC3CC(CC(C3)C1)C2)NC(=N)NC12CC3CC(CC(C3)C1)C2 | 6.04 | 5 | 5 | –
CCCCCC/N=C(N)/N=C(\N)Nc1ccc(Cl)cc1 | 3.13 | 5 | 5 | –

SMILES | logD [1] | log(1/MIC) [2] | log(1/MIC) [3] | pKa at 1000 µM [4]
CCNC(=N)NC(=N)Nc1ccc(Cl)cc1 | 2.14 | 3.04 | 3 | 10.8
CCCCCCCCOC(=N)NC(=N)Nc1ccc(Cl)cc1 | 5.32 | 5.52 | 5.3 | –
CCCCNC(=N)NC(=N)Nc1ccc(Cl)cc1 | 3.13 | 4 | 4 | 10.8
N=C(NCCCCCCNC(=N)NC(=N)Nc1ccc(Cl)cc1)NC(=N)Nc1ccc(Cl)cc1 [CHLORHEXIDINE] | 4.78 | 5.3 | 5.22 | 10.8
CSc1ccc(NC(=N)NC(=N)NCCCCCCNC(=N)NC(=N)Nc2ccc(SC)cc2)cc1 | 4.58 | 5.4 | 5.4 | –
CCCCS(=O)(=O)c1ccc(NC(=N)NC(=N)NCCCCCCNC(=N)NC(=N)Nc2ccc(S(=O)(=O)CCCC)cc2)cc1 | 3.1 | 4.7 | 4.52 | –
CCCSc1ccc(NC(=N)NC(=N)NCCCCCCNC(=N)NC(=N)Nc2ccc(SCCC)cc2)cc1 | 6.58 | 5.3 | 5.22 | –
CCCCCSc1ccc(NC(=N)NC(=N)NCCCCCCNC(=N)NC(=N)Nc2ccc(SCCCCC)cc2)cc1 | 8.58 | 5.52 | 5.3 | –
CCCCCCOC(=N)NC(=N)Nc1ccc(Cl)cc1 | 4.32 | 5.1 | 5 | –
CCCCOC(=N)NC(=N)Nc1ccc(Cl)cc1 | 3.32 | 4.15 | 4 | –
CCCCCCCCCCCCNC(=N)NC(=N)Nc1ccc(Cl)cc1 | 7.13 | 5 | 4.7 | –
CCCCCCCCNC(=N)NC(=N)Nc1ccccc1 | 4.43 | 5.22 | 5.04 | –
CCCCCS(=O)(=O)c1ccc(NC(=N)NC(=N)NCCCCCCNC(=N)NC(=N)Nc2ccc(S(=O)(=O)CCCCC)cc2)cc1 | 4.1 | 5.52 | 5.4 | –
CCCCCCCCCCNC(=N)NC(=N)Nc1ccc(Cl)cc1 | 6.13 | 5.1 | 5 | –
CCCS(=O)(=O)c1ccc(NC(=N)NC(=N)NCCCCCCNC(=N)NC(=N)Nc2ccc(S(=O)(=O)CCC)cc2)cc1 | 2.1 | 3.7 | 3.7 | –
CC(C)NC(=N)NC(=N)Nc1ccc(Cl)cc1 [PROGUANIL] | 2.43 | 3.04 | 3 | –
CCCCCCS(=O)(=O)c1ccc(NC(=N)NC(=N)NCCCCCCNC(=N)NC(=N)Nc2ccc(S(=O)(=O)CCCCCC)cc2)cc1 | 5.1 | 5.4 | 5.4 | –
CCCCCCCCNC(=N)NC(=N)Nc1ccc(OC)cc1 | 4.41 | 5.22 | 5 | –

Source: ChEMBL document CHEMBL3227938, “Quantitative structure-activity relationships for biguanides, carbamimidates, and bisbiguanides as inhibitors of Streptococcus mutans No. 6715” (J Med Chem, 1979)
